OXTR potentiator = potentiates the human oxytocin receptor response. P30559. CHO-OTR cells, Fluo-8 calcium fluorescence, potentiator mode; 0% = oxytocin EC15, 100% = EC100. activation, % at 3 µM. 0.061% of 320,000 active. AID 2445;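 active means activation above that plate's cutoff, the mean activation of tested compounds plus 3 SD, cut at about 6.6% in these data, passing the limit was not always enough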;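 further: 100% uses oxytocin at 75 nM as the full agonist control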
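Material: human OTR in CHO cells. Compound: 3.0 µM, one dose. Timing: compound 6 min at room temperature before oxytocin, 100 s read. Evaluation: % activation of max/min ratio relative to oxytocin controls. Replication: single well per compound, singlicate. Signal: Fluo-8 calcium dye fluorescence.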
OXTR ag = human OXTR agonism | CHO-OTR cells, Fluo-8 calcium fluorescence; normalized: DMSO 0%, oxytocin 100% | 0.32% of 320,000 active | activation, % at 3 µM | AID 2435;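 active means activation above the mean of all tested compounds plus 3 SD, cutoff set per screening run, cut at about 20% in these data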;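 further: peak over basal fluorescence ratio from a 100 s FLIPR kinetic read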
OX1R antag-1 = OX1R (human) antagonism; O43613; OX1R-expressing cells, FRET antagonist read-out; inhibition, % at 6.6 µM; 1.8% of 330,000 active; AID 485270; in the data active means inhibition mostly above about 38%, no sharp cut-off; inactive means mostly below about 40%;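 further: 0% = agonist challenge alone and 100% = reference antagonist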
Target sequence (O43613 whole entry, looked up): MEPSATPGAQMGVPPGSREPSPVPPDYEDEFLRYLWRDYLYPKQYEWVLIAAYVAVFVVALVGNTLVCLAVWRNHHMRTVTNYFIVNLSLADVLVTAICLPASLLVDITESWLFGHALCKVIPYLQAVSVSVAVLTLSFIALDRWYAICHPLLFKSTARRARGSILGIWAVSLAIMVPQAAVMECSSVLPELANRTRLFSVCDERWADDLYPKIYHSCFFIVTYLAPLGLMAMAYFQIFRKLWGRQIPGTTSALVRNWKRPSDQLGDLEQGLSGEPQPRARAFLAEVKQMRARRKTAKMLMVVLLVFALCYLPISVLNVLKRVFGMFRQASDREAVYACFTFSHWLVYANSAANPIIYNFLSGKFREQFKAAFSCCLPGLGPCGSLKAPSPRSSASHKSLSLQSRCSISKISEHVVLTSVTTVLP
CHO parental Ca = counter-screen for OX1R antagonists: effect in parental CHO cells. inhibition, % at 5.6 µM. 0.63% of 330,000 active. parental CHO-K1, ATP-induced calcium, Fluo-8 fluorescence;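 active means inhibition above that plate's mean sample inhibition plus 3 SD, cut at about 26% in these data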;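 further: 0% = ATP-challenged DMSO wells and 100% = DMSO wells without ATP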
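Test system: untransfected parental CHO cell line. Compound: one dose, 5.6 µM nominal. Detection: intracellular calcium via Fluo-8 no-wash fluorescent dye. Measure: % inhibition. Benchmarks: ATP-challenged DMSO wells low, unchallenged DMSO wells high.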
OX1R antag-2 = blocks the human orexin 1 receptor. 0.43% of 330,000 active. CHO/OX1R cells, Fluo-8 calcium fluorescence, orexin A. inhibition, % at 5 µM;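 active means inhibition above its plate's threshold, mean inhibition of all tested compounds on the plate plus 3 SD, cut at about 37% in these data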;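 further: 0% = orexin A challenge wells and 100% = SB-334867-A antagonist wells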
V1aR counter = counter-screen for oxytocin receptor agonists: human V1a receptor agonists | P37288 | CHO-V1R cells, Fluo-8 calcium fluorescence, agonist mode; 0% DMSO, 100% 3 nM vasopressin | activation, % at 3 µM | 0.25% of 320,000 active;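 active means activation above the mean activation of all tested compounds plus 3 SD, per screening run, cut at about 20% in these data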;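 further: signal is peak over basal fluorescence ratio across a 100 second FLIPR read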
OX1R HTRF confirm = OX1R (human) antagonism, HTRF confirmed; OX1R-expressing cells, HTRF antagonist assay; inhibition, % at 6.6 µM; shares compounds with OX1R antag-1; AID 492964; 49% of 1,800 active; in the data active means inhibition above about 55%;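 further: CHO cells expressing OX1R stimulated with orexin A at about EC80; 0% = agonist challenge alone and 100% = reference antagonist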
CHO-K1 HTRF cnt = signal in parental CHO-K1 cells, OX1R antagonist counter-screen. HTRF counterscreen. 48% of 1,800 active. inhibition, % at 6.6 µM. shares compounds with OX1R antag-1; in the data active means inhibition above about 17%;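 further: 0% = agonist challenge with vehicle and 100% = vehicle alone without agonist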
Starred values were filed as active, the others as inactive; . = not tested or not shown. Sampled rows, rich in hits. Any-hit rate of the full collection: about 2.7%.

SMILES	OXTR potentiator	OXTR ag	OX1R antag-1	CHO parental Ca	OX1R antag-2	V1aR counter	OX1R HTRF confirm	CHO-K1 HTRF cnt
CCc1ccc(CN(C)C(=O)c2cc(COc3c(F)cccc3F)on2)cc1	-9.0	-1.0	8.4	4.4	-15.0	0.3	.	.
C[C@H]1CN([C@@H](C)CO)C(=O)Cc2cc(NC(=O)C3CC3)ccc2O[C@H]1CN(C)Cc1ccc(C(=O)O)cc1	3.9	1.4	1.4	-7.0	-0.5	1.5	.	.
COc1ccc(NC(=O)CCC(=O)N/N=C/c2ccc([N+](=O)[O-])s2)cc1	-8.3	-0.4	80.6*	-3.4	-4.9	1.1	46.9	44.8*
CC(=O)NNC(=O)c1csc(-c2csc(C)n2)n1	1.9	-0.1	-5.0	-3.2	-11.8	0.9	.	.
CCN(Cc1ccncc1)C(=O)C1CCC(=O)N(Cc2ccc(Cl)cc2)C1 (configuration not stated)	-13.1	0.1	-4.8	-6.2	-8.7	-0.7	.	.
COc1ccc2c(c1OC)C(=O)OC2n1c(O)c(N=NC(C)=O)c2ccccc21 (configuration not stated)	13.7	1.5	14.8	-16.3	-12.6	0.0	.	.
CC(C)(C)c1ccc(S(=O)(=O)O/N=C2/CCCCC2c2ccc([N+](=O)[O-])cc2[N+](=O)[O-])cc1 (configuration not stated)	-0.5	1.0	115.0*	8.2	-15.3	0.5	40.8	46.8*
O=C(Nc1ccc2oc(-c3ccccc3)nc2c1)c1cccs1	-6.0	1.2	81.7*	-13.5	17.0	1.2	48.0	7.0
CNc1ccc(/C=C(\CCC(=O)O)c2nc3ccccc3s2)cc1[N+](=O)[O-]	-7.1	3.5	87.4*	15.4	-5.2	1.1	23.9	12.1
CCNc1ccc(C(=O)OCC(=O)N2CCCC2)cc1[N+](=O)[O-]	-3.1	-0.1	139.7*	-4.3	-17.9	0.2	33.7	56.3*
O=C(Nc1c[nH]c(=O)[nH]c1=O)c1ccc([N+](=O)[O-])cc1	-6.6	-0.2	137.7*	-5.2	-5.6	0.5	49.1	71.7*
COc1ccc(C(C(=O)NC2CCCCC2)N2CCC3(CC2)OCCO3)cc1 (configuration not stated)	-3.4	-0.5	89.1*	0.5	-3.0	0.5	14.0	1.7
Cc1cc[n+](-c2nc3ccccc3nc2C(=C=[N-])C#N)cc1	-7.8	1.6	121.0*	-5.9	0.1	1.0	39.9	63.0*
COc1cc2sc3ccc(-c4ccc(N(C)C)nc4)cc3c(=O)c2cc1OC	-9.4	1.0	79.7*	-17.8	-5.8	0.1	64.6*	16.6
N#C/C(=N\Nc1ccc([N+](=O)[O-])cc1)C(N)=S	-22.0	14.8	89.8*	8.3	17.2	9.8	64.2*	50.9*
O=C(CN1C(=O)c2ccc([N+](=O)[O-])cc2C1=O)NCc1ccco1	4.1	1.1	88.0*	-1.3	-11.1	0.0	46.3	53.4*
CC(C)(C)C1(O)CC(C(F)(F)F)=NN1C(=O)CCc1ccccc1 (configuration not stated)	-5.4	-2.7	7.3	-20.2	-33.4	-1.0	.	.
CC1CCN(S(=O)(=O)c2ccc3c(c2)N(CC(=O)NCCCN2CC(C)CC(C)C2)C(=O)CS3)CC1 (configuration not stated)	0.5	-0.8	-0.4	-1.5	-19.4	0.1	.	.
O=C(Nc1ccc2nc(-c3ccccc3)oc2c1)c1ccco1	-3.7	-0.1	94.5*	-2.2	12.3	0.8	84.5*	11.9
COc1ccc(OC)c(C2CC(=O)Nc3c2c(=O)[nH]c2ncnn32)c1 (configuration not stated)	-4.8	0.9	24.4	11.1	-19.3	2.7	.	.
N#Cc1c(-c2ccccc2)nc(SCC(=O)N(c2ccccc2)c2ccccc2)[nH]c1=O	-4.1	0.1	23.1	-4.5	-9.7	0.9	.	.
Cc1cccc(NC(=O)C2CCCN(S(=O)(=O)c3cccc4nsnc34)C2)n1 (configuration not stated)	-3.1	0.7	84.2*	-26.8	-20.6	1.6	35.2	17.8*
O=C(Cn1cnc2c(OCc3ccccc3)ncnc21)NCC1CCCO1 (configuration not stated)	-2.2	1.6	-6.9	-3.4	2.9	-0.1	.	.
COc1ccc(CCNC(=O)c2cc3c(=O)n4cccc(C)c4nc3n(CCCN3CCOCC3)c2=N)cc1	-2.1	0.2	22.8	-16.3	-18.0	0.6	.	.
Cc1cccc(/C(N)=N/OC(=O)c2ccc(F)cc2)c1	-2.6	0.3	7.7	-3.8	-7.3	0.8	.	.
SMILES	OXTR potentiator	OXTR ag	OX1R antag-1	CHO parental Ca	OX1R antag-2	V1aR counter	OX1R HTRF confirm	CHO-K1 HTRF cnt
C/C(=N\Nc1ccc([N+](=O)[O-])cc1[N+](=O)[O-])C(C)C(C)C (configuration not stated)	5.1	1.0	19.4	-6.7	-16.3	3.3	.	.
CCC(CC)C(=O)Nc1ccc([N+](=O)[O-])cn1	-3.9	-1.7	18.6	-6.2	-15.8	-0.9	.	.
COc1ccc(N(C)C(=O)CCS(=O)(=O)c2cccc3nonc23)cc1	-4.6	0.9	116.6*	-13.9	-30.2	1.4	46.2	48.7*
CC(C)c1cc[n+](-c2nc([O-])sc2C=O)cc1	1.1	1.2	98.2*	6.9	-0.1	0.1	43.1	63.7*
CCn1c(-c2ccccc2Cl)nn(CC(=O)NCCc2ccccc2)c1=S	1.9	-0.1	25.9	-10.4	-22.0	0.7	.	.
COc1ccc(CCNC(=O)CN(c2cc(OC)ccc2OC)S(=O)(=O)c2ccccc2)cc1	-14.8	3.3	28.2	-30.4	-21.7	2.9	.	.
O=C(CSc1ncnc2nc[nH]c12)c1ccc2ccccc2c1	-21.0	8.2	84.5*	-2.2	22.7	8.6	34.0	-1.2
COc1ccc([C@@H]2CC=C(C(=O)O)[C@H](c3cccc(Cl)c3)N2S(=O)(=O)c2ccccc2C)cc1	-10.6	-1.4	88.4*	-18.7	14.4	-0.7	91.4*	-0.5
C=CCn1c(SCC(=O)Nc2cccc3ccccc23)nnc1-c1cnccn1	-2.0	-2.3	6.2	-20.5	-30.1	-0.5	.	.
COc1ccc2nc(COC(=O)c3ccco3)c(C(C)=O)[n+]([O-])c2c1	-10.3	-0.2	125.5*	-27.6	-5.7	1.1	31.8	34.9*
O=C(NC1CC1)c1ccc(-c2nc3ccccc3s2)s1	-0.3	3.2	113.1*	-14.7	20.7	4.0	83.7*	12.2
O=C(/C=C/c1cccc(F)c1)OCC(=O)N1CCc2ccccc21	3.0	-1.1	1.0	-8.6	12.0	0.6	.	.
COc1cc(/C=C2/SC(=NCc3ccccc3)N(Cc3ccccc3)C2=O)ccc1O	-5.0	-0.5	11.8	-16.4	-24.9	0.7	.	.
Cn1nnc(NC(=O)c2ccc([N+](=O)[O-])cc2Cl)n1	4.4	0.8	94.2*	14.5	15.9	1.0	65.6*	53.0*

Assay outcomes as filed in PubChem BioAssay.
